Compound activity deposited in PubChem BioAssay by several laboratories.
Only some compounds are listed: those with a hit (about 1.9% of all), similar ones and a draw of the others.
Rce1 inh: yeast Ras-converting enzyme inhibition. Q03530. yeast membranes, quenched prenylated peptide cleavage fluorescence. calls only. 0.27% of 290,000 active. AID 2563;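 active means fall in fluorescence gain of 50% or more versus controls, with final raw signal at or below 3038400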
NR1D1 modulator: Rev-erb alpha (human) modulation | 0.79% of 370,000 active | P20393 | AID 1259318 | activity, % at 10 µM | Rev-erbα–FITC-DNA binding, fluorescence polarization, 90 min;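 active means activity above about 14%, limit read from the data; passing the limit was not always enough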
Target sequence (P20393 whole entry, looked up): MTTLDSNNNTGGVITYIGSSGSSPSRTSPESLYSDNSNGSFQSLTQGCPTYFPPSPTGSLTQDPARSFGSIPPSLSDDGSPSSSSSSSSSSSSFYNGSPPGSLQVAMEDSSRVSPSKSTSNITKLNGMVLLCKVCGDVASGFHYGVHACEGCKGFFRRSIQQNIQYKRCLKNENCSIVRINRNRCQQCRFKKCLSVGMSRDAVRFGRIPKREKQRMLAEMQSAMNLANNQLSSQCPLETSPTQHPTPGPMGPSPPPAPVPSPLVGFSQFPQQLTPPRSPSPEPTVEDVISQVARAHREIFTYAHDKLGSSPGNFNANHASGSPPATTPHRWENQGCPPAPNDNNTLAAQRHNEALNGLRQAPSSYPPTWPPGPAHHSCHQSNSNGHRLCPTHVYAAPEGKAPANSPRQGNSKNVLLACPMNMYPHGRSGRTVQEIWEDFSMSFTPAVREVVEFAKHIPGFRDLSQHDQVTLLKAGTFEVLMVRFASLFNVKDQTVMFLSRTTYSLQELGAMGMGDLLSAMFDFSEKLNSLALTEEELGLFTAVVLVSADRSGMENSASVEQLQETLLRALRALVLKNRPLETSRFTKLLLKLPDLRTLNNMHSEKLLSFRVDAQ
beta cell repl: induces beta-cell replication in MIN6 cells. MIN6 cells proliferation, ATPlite luminescence, 48 h; cells starved in 0.2% serum; 100% = growth in 10% serum. proliferation, % at 10 µM. 0.29% of 330,000 active;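 active means compounds whose signal lies at least 3.5 SD above the mean of all wells on their plate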
Yeast superoxide: caloric restriction mimetics inhibiting age-related superoxide in yeast; S. cerevisiae aged cells, superoxide DHE fluorescence; stronger effect = lower value; superoxide response (% of plate mean), % at 10 µM; 0.18% of 330,000 active; AID 2690;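 active means superoxide response under a set limit, about three screen SD below normal, cut at about 65% in these data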;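 further: yeast aged for seven days with compound at 30 °C before DHE staining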
UCH37 DUB inh: blocks the human deubiquitinase UCH37; inhibition, % (no concentration beside the values); 0.33% of 330,000 active; purified proteasome/UCH37, Ub-AMC cleavage fluorescence; AID 588478; Q9Y5K5;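 active means mean inhibition over replicate wells above about 20%, limit read from the data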
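Schedule: 30 min plus 25 min, room temperature / Material: human UCH37 within purified proteasomes / Technique: AMC fluorescence intensity at 355/460 nm / Buffer or medium: pH 7.4 Tris-HCl (50 mM) with ovalbumin, ATP-MgCl2, DTT / Controls: wells without proteasome as full block, compound-free enzyme plus substrate as uninhibited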
PG9 Ab binder: small molecules binding HIV-1 gp120 antibody PG9 | TR-FRET gp120-PG9 antibody binding | inhibition, % at 6.7 µM | 0.43% of 360,000 active; in the data active means inhibition above about 8.5%
PG9 binder conf: PG9 antibody binding, confirmed | shares compounds with PG9 Ab binder | inhibition, % at 6.7 µM | AID 651571 | 90% of 1,500 active | TR-FRET PG9 antibody binding, biochemical; in the data active means inhibition above about 9%
PGV04 Ab binding: counter-screen for PG9 binders: binding control antibody PGV04; inhibition, % at 6.7 µM; shares compounds with PG9 Ab binder; 95% of 1,500 active; TR-FRET PGV04 antibody-gp120 binding, biochemical; AID 651604; in the data active means inhibition above about 9.5%
Each line names hits and unclear results; the compound was inactive in the other large screens (follow-up assays come after a bar, where shown).

Nc1n[nH]c(=S)n1N=C1C(=O)Nc2ccccc21	none (no result: Rce1 inh, NR1D1 modulator, beta cell repl, Yeast superoxide, PG9 Ab binder)
Cc1ccc(-c2c(C#N)c(N)n(-c3ccccc3C)c(=O)c2C#N)cc1	none (no result: Rce1 inh, beta cell repl, Yeast superoxide, UCH37 DUB inh)
O=C(O)C1CCC(Cn2c(SCc3cc(=O)n4cc(Br)ccc4n3)nc3ccsc3c2=O)CC1 (stereo not given)	PG9 Ab binder 22 | PG9 binder conf 30 | PGV04 Ab binding 50
C/C(C=NNC(=O)CN1CCN(S(=O)(=O)c2ccc(C)cc2)CC1)=C\c1ccccc1	none (no result: Rce1 inh, NR1D1 modulator, beta cell repl, Yeast superoxide, PG9 Ab binder)
O=C(CSc1nc2c(cnn2-c2cccc(Cl)c2)c(=O)[nH]1)NCC1CCCO1 (stereo not given)	none (no result: Rce1 inh)
CCOCCCn1c(SCC(=O)Nc2ccc(OC)cc2)nc2ccccc2c1=O	PG9 Ab binder 48 | PG9 binder conf 48 | PGV04 Ab binding 55
O=C(Cn1c(C(F)(F)F)nc2ccccc21)NN=Cc1ccco1	none (no result: Rce1 inh, NR1D1 modulator, beta cell repl, Yeast superoxide, PG9 Ab binder)
Cc1onc(-c2ccccc2Cl)c1C(=O)Nc1nnc(-c2ccc(Cl)cc2Cl)s1	PG9 Ab binder 14.6 | PG9 binder conf 38.6 | PGV04 Ab binding 55.1
CC(C)c1ccc(C2/C(=C(\O)c3ccc4c(c3)OCCO4)C(=O)C(=O)N2CCN2CCOCC2)cc1 (stereo not given)	none
CCc1c(C)sc(NC(=O)CCc2ccc(OC)cc2)c1C(N)=O	none
Cc1n[nH]c(=S)n1N=Cc1ccc(-c2ccc(Cl)cc2)o1	none (no result: Rce1 inh, NR1D1 modulator, beta cell repl, Yeast superoxide, PG9 Ab binder)
COc1ccc(CN(C2CCCCC2C)S(=O)(=O)c2ccc(S(=O)(=O)N(C)C)cc2)cc1OC (stereo not given)	none
O=C(Nc1nc2c(Br)cc(Br)cc2c(=O)s1)c1ccco1	PG9 Ab binder 30 (no result: UCH37 DUB inh) | PG9 binder conf 58 | PGV04 Ab binding 63
COc1cccc(C=Nn2c(-c3cc(C)[nH]n3)n[nH]c2=S)c1	none (no result: Rce1 inh, NR1D1 modulator, beta cell repl, Yeast superoxide, PG9 Ab binder)
Cc1ccc(S(=O)(=O)N=C(Nc2cc(C)on2)c2ccc(Cl)cc2)cc1	none (no result: Rce1 inh, NR1D1 modulator, beta cell repl, Yeast superoxide, PG9 Ab binder)
CC(=O)Nc1cccc(C(C)=NNC(=O)c2ccc3c(c2)OCO3)c1	none (no result: Rce1 inh, NR1D1 modulator, beta cell repl, Yeast superoxide, PG9 Ab binder)
CNc1nn(-c2cccc(Cl)c2)nc1N	PG9 Ab binder 21.4 | PG9 binder conf 21.5 | PGV04 Ab binding 27.0
O=C(COc1ccc2ccccc2c1)NNC(=O)Cc1cccc2ccccc12	none
COC(=O)c1cc(Br)c(=O)n(-c2cc(C)on2)c1	PG9 Ab binder 9.8 (no result: Rce1 inh) | PG9 binder conf 21 | PGV04 Ab binding 26
CCc1cccc(CC)c1NC(=O)C1SC(=Nc2ccccc2C)C(c2nc3ccccc3s2)=C1N (stereo not given)	PG9 Ab binder 9.2 | PG9 binder conf 9.5 | PGV04 Ab binding 13
COCc1cc(C)nc(SCC(=O)N2CCC(C)CC2)c1C#N	none
CC(/C=C/c1ccccc1)=NNC(=O)CNC(=O)c1ccccc1Cl	none (no result: Rce1 inh, NR1D1 modulator, beta cell repl, Yeast superoxide, PG9 Ab binder)
CCN(CC)CCCN1C(=O)C(=O)/C(=C(/O)c2ccc(Cl)cc2)C1c1ccccn1 (stereo not given)	PG9 Ab binder 9.0 | PG9 binder conf 13 | PGV04 Ab binding 16
C=CCCCCCCCCC(=O)N1CCN(c2cc3c(cc2F)c(=O)c(C(=O)O)cn3CC)CC1	none
CCOc1ccccc1-c1n[nH]c(=S)o1	PG9 Ab binder 11 | PG9 binder conf 14 | PGV04 Ab binding 19
Cc1ccc(NC(=O)C(=O)NCc2ccc(C=NNC(=O)c3c(C)nc4cc(C)ccn34)o2)cc1	none (no result: Rce1 inh, NR1D1 modulator, beta cell repl, Yeast superoxide, PG9 Ab binder)
O=C(Nc1ccc(F)cc1)C1CCCN(S(=O)(=O)c2ccc3[nH]c(=O)ccc3c2)C1 (stereo not given)	PG9 Ab binder 11 | PG9 binder conf 19 | PGV04 Ab binding 29
CCCC[n+]1ccn(-c2nc3ccccc3nc2[N-]S(=O)(=O)c2ccc(Cl)cc2)c1	PG9 Ab binder 17 | PG9 binder conf 28 | PGV04 Ab binding 34
CC(=O)c1sc(C(C)(C)C)cc1NC(=O)/C=C/C(=O)O	none
Cc1cc(N2C(=O)C(O)=C(C(=O)c3cc4ccccc4o3)C2c2ccc(Br)cc2)no1 (stereo not given)	PG9 Ab binder 11.8 (no result: UCH37 DUB inh) | PG9 binder conf 32.2 | PGV04 Ab binding 45.4
Cc1ccccc1Nc1nc(N)nc(CSc2nc3ccccc3c(=O)n2C)n1	PG9 Ab binder 26 | PG9 binder conf 73 | PGV04 Ab binding 82
Cc1ccc(OCc2ccc(C(=O)Nc3nccs3)o2)cc1	PG9 Ab binder 13.5 | PG9 binder conf 14.6 | PGV04 Ab binding 21.1
